# Rows were chosen to be rich in hits. Some 3.8% of all compounds tested hit in one or more screens of this group.
# SIRT5 block = blocks human SIRT5 desuccinylation of peptide; actives 1.1% (n = 330,000); Purified SirT5, succinyl-peptide AMC, trypsin-coupled fluorescence; Q9NXA8; inhibition, % at 15 µM; in the data active = inhibition above about 15%; inconclusive = no clear call, values can overlap the other calls
# Target sequence (Q9NXA8 whole entry, looked up): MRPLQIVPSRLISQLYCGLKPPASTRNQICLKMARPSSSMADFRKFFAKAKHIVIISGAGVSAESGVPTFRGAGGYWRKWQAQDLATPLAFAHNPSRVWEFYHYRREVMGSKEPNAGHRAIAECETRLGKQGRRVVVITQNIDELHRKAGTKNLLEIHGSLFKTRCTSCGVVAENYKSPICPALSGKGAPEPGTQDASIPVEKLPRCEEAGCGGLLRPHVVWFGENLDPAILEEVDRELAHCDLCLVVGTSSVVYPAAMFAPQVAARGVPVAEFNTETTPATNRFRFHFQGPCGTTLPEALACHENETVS
# FN deposition inh = fibronectin deposition inhibition; AH1F fibroblasts, Alexa488-fibronectin deposition fluorescence, overnight; inhibition, % at 12.6 µM; actives 0.086% (n = 350,000); AID 743247;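 active = mean inhibition across replicates of 30% or more, regardless of how many single replicates reach that level; inconclusive = mean under 30% yet at least half of replicates reach 30%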;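 also: positive control wells lacked labelled fibronectin entirely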
#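 Test system: AH1F fibroblast monolayer depositing Alexa488-labelled fibronectin into matrix. Input: 10000 cells per well. Technique: fluorescence, ex 485 nm, em 525 nm. Buffer or medium: DMEM plus 2% serum, read in PBS. Timing: 1 h cell adhesion before compound, then overnight fibronectin incubation. Compound: single dose, pinned. Read-out basis: inhibition from reduced deposited-fibronectin fluorescence.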
# DENV2 CPE = DENV2-induced cell death inhibition; DENV2-infected cells, cytopathic effect rescue, plate reader; CPE inhibition, % at 9.99 µM; actives 1.7% (n = 350,000); AID 651640; in the data active = CPE inhibition above about 20%, passing the limit was not always enough; inconclusive = no clear call, values can overlap the other calls; tested in BHK-21 cells;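 also: 0% = median of neutral control wells and 100% = median of positive control wells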
# ARNT TACC3 PPI = disrupts binding between human ARNT and TACC3 | AlphaScreen His-ARNT PAS-B/GST-TACC3 binding, luminescence; TACC3 fragment carries E629A point mutation | inhibition, % at 9.99 µM | Q9Y6A5 | actives 0.66% (n = 390,000);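 active = mean inhibition of replicates at least 50% and at least half of replicates each reaching 50%; inconclusive = half or more replicates reach 50% but mean below 50%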;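 also: 0% = complete ARNT plus TACC3 wells and 100% = ARNT alone without TACC3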
# XiGFP reactiv = X-chromosome reactivation activator; XiGFP mouse fibroblasts, % GFP-positive cells imaging, 3 d; cells co-treated with 5-aza-dC sensitizer; scaled so ellipticine positive control = 100%; activation, % at 7.58 µM; actives 0.055% (n = 360,000); AID 743238;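 active = mean normalized replicate activation at least 10% and every replicate at or above 10%; inconclusive = only one of the two criteria met; inactive = mean below 10% and not all replicates reach 10%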;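 also: 0% = median of on-plate neutral control wells and 100% = ellipticine 6 µM median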
#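 Material: XiGFP fibroblasts, SV40-immortalized; Buffer or medium: DMEM containing 5-aza-dC; Compound dosing: single point; Times: 3 days compound exposure.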
# FGF22 binding-1 = FGF22 (human) thermal shift binding | recombinant FGF22 thermal shift, SYPRO orange fluorescence; percent of sucrose octasulfate shift, DMSO zero | activity (Tm shift, normalised), % at 9.99 µM | actives 1.5% (n = 340,000);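 active = mean Tm shift, scaled 0 neutral to 100 positive control, at about 1.3% or above, every replicate too, limit read from the data; inconclusive = no clear call, values can overlap the other calls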
# Target sequence (Q9HCT0 whole entry, looked up): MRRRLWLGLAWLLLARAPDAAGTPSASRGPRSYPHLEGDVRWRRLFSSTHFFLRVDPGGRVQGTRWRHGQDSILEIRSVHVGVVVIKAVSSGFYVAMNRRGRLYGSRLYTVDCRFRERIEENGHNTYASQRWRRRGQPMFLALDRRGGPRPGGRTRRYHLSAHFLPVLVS
# FGF22 binding-2 = FGF22 (human) binding in thermal shift | shares compounds with FGF22 binding-1 | recombinant FGF22 thermal shift, SYPRO orange fluorescence | actives 2% (n = 1,000) | thermal shift activity, °C (ΔTm) at 38 µM;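 active = fitted rise in melting shift crosses a set limit at or below the top valid dose tested; inconclusive = flat fit at mid-level activity, or a poor quality fit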
# FGF22 TSA = binders of human FGF22 by thermal shift; shares compounds with FGF22 binding-1; AID 743017; Tm shift (activity), % at 38 µM; Thermal shift assay, SYPRO orange, melting temperature shift; 50 tested, under 10 active;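 active = compounds whose fitted dose curve of melting temperature shift rises past a set threshold within the tested doses; inconclusive = flat curve at moderate activity, or poor curve fit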
# SYPRO no-protein = shows thermal shift signal without protein, FGF22 counter-screen; compound-only SYPRO orange thermal shift counter-screen, no protein; AC50, µM (series often up to 38 µM); shares compounds with FGF22 binding-1; actives 2% (n = 1,000); AID 743019;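 active = rising signal whose fitted curve reaches the 0.54 level within the top valid dose, showing a melting point, actives reach about 13 µM in these data; inactive = the rest, including activity in the opposite direction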; also: value is where the raw curve crosses a fixed level and not half-maximal
# Starred values were filed as active, the others as inactive; i = inactive; u = inconclusive; x = no result given; [ ] = remark or other dose.
SMILES,SIRT5 block,FN deposition inh,DENV2 CPE,ARNT TACC3 PPI,XiGFP reactiv,FGF22 binding-1,FGF22 binding-2,SYPRO no-protein,others
CC(C)=CCN1CCN(Cc2nc(-c3ccc(F)cc3)cs2)CC1CCO (configuration not stated),-6,-5,-3,1,0,0,x,x,
C/C=C/c1ccc([C@H]2[C@@H](CO)N(C(=O)CC)C23CN(C(=O)c2ccccc2)C3)cc1,0,x,29*,x,0,1.4*,0.075,i,
O=C(C[C@@H]1C[C@H]2c3cc(NC(=O)C4CCC4)ccc3O[C@H]2[C@@H](CO)O1)NCCN1CCCCC1,4,-3,8,-4,0,0,x,x,
Oc1cc(O)cc(-c2cc3ccc(O)cc3o2)c1,x,x,-7,21,x,2.1*,0.007,i,
COc1ccc2c3c([nH]c2c1)[C@@H](CO)N(S(C)(=O)=O)CC31CN(C(=O)Cc2cccnc2)C1,x,-11,8,x,0,x,x,x,
O=c1cc[nH]c2c(Cl)cccc12,-2,1,-1,-3,0,0,x,x,
COc1cc2cc(NC(C)=O)cc(NCc3ccccc3)c2cc1OC,-5,-1,6,20,0,1.5*,0.43,i,
CO[C@H]1CN(C)C(=O)c2ccc(NS(=O)(=O)c3ccc(Cl)cc3)cc2OC[C@@H](C)N(C(=O)NC(C)C)C[C@H]1C,1,3,-9,-1,0,36*,-0.001[42 µM],i,
O=C(C[C@@H]1CC[C@@H]2[C@H](COC[C@@H](O)CN2CC2CCCCC2)O1)NCC1CC1,-1,8,9,-5,0,0,x,x,
Cc1cccc(NC(=O)COc2coc(CN3CCc4ccccc4C3)cc2=O)c1,0,5,13,-4,1,7.0*,-0.023,i,
COC1=C/C(=C/c2c(N)n3cc(C)sc3nc2=O)C=CC1=O,-1,7,1,3,0,0,x,x,
COc1ccc(CN(C)C[C@H]2OCCCC[C@@H](C)Oc3ccc(NC(=O)Cc4ccccc4)cc3C(=O)N([C@H](C)CO)C[C@H]2C)cc1,x,x,-6,5,0,0,x,x,
COc1ccc2c3c([nH]c2c1)[C@H](CO)N(C(=O)C1CCOCC1)CC31CN(Cc2cccc(F)c2)C1,3,x,1,x,0,0,x,x,
C[C@H](CO)N1C[C@H](C)[C@H](CN(C)C(=O)c2cnccn2)Oc2ncc(C#CCC3CCCC3)cc2C1=O,0,-6,1,5,-1,0,x,x,
COc1ccc(NS(=O)(=O)c2cccc(C(=O)NN=Cc3ccc(OC)c(O)c3)c2)cc1,x,x,-4,-2,0,34*,-0.19,i,
O=C(Cc1ccccc1)N[C@@H]1C=C[C@H](CC(=O)N2CCCCC2)O[C@H]1CO,0,-13,20,-2,0,0,x,x,
O=S(=O)(N[C@@H]1CC[C@H](CCn2cc(Cc3ccccc3)nn2)O[C@@H]1CO)c1ccccc1F,1,-16,-3,-3,0,0,x,x,
COc1cc(/C=N/NC(=O)CCn2c3ccccc3c3ccccc32)ccc1O,-3,x,-3,-11,x,2.1*,0.038,13µM*,
Cc1ccc(S(=O)(=O)Nc2cccc(S(=O)(=O)Nc3ccccc3C(=O)O)c2)c(C)c1,1,12,-2,-1,0,1.4*,-0.06,i,
C[C@H](CO)N1C[C@H](C)[C@H](CN(C)S(=O)(=O)c2ccccc2)Oc2ccc(NS(=O)(=O)c3cccs3)cc2CC1=O,-2,x,-10,-2,-1,0,x,x,
COc1ccc2o/c(=N\O)c(C(=O)Nc3ccc(C)cc3)cc2c1,0,2,25*,-4,0,2.3*,0.091,i,
CCC(=O)N1CC(=O)N2[C@@H](CO)[C@@H](c3ccc(-c4cccnc4)cc3)[C@@H]2C1,5,x,3,x,0,x,x,x,
N#C[C@H]1[C@H](c2ccccc2-c2ccccc2F)[C@@H](CO)N1C(=O)C1CCC1,-3,-7,-1,x,0,1.4*,0.14[42 µM],i,
COc1ccc(NC(=O)COC(=O)Cc2c[nH]c3ccccc23)cc1Cl,2,9,-8,-3,0,1.7*,-0.2,i,
CCCNC(=O)COCc1cc(-c2ccc3c(c2)OCO3)on1,4,7,3,1,0,29*,0.022,i,
SMILES,SIRT5 block,FN deposition inh,DENV2 CPE,ARNT TACC3 PPI,XiGFP reactiv,FGF22 binding-1,FGF22 binding-2,SYPRO no-protein,others
C/C=C/c1ccc([C@H]2[C@@H](CO)N(CC3CCOCC3)C23CN(C(=O)COC)C3)cc1,-4,-13,3,x,0,1.7*,0.18[42 µM],i,
CCCn1c(CCC(=O)O)nc2cc(S(=O)(=O)N3CCCC3)ccc21,-1,3,-3,1,0,30*,0.088,i,
O=C(Nc1ccc(Cl)cc1)N[C@@H]1CC[C@@H](CCNS(=O)(=O)c2ccccc2F)O[C@H]1CO,0,-10,2,7,0,1.6*,0.11[42 µM],i,FGF22 TSA=0
COc1ccc(-c2csc(NC(=O)CN3C(=O)C4CCCCC4C3=O)n2)c(OC)c1 (configuration not stated),1,0,0,-1,0,1.6*,-1.6,10µM*,
COc1ccc(CN(C)C[C@H]2Oc3ccc(NC(=O)NC4CCCCC4)cc3CC(=O)N([C@@H](C)CO)C[C@H]2C)cc1,6,x,7,-6,0,0,x,x,
Oc1ccc(Cl)c2cccnc12,-1,6,8,7,0,0,x,x,
CS(=O)(=O)Nc1ccccc1C(=O)NCc1ccccc1Cl,-3,6,-7,x,0,0,x,x,
CCN1C/C(=C/c2cccs2)c2nc3ccccc3c(C(=O)O)c2C1,-5,-4,-5,-22,0,1.8*,0.19,i,FGF22 TSA=0

# Source: PubChem
